Test results reported in ChEMBL document CHEMBL1155047, “Isolation, structure, and antibacterial activity of phaeosphenone from a Phaeosphaeria sp. discovered by antisense strategy” (J Nat Prod, 2008).
≈ marks a conversion by molar mass, not a printed value. Calls of active or inactive are those of the source. The rule behind the calls is not given here.

Legend:
Staphylococcus aureus [1] = assay: Inhibition of Staphylococcus aureus RNA synthesis; format: functional, organism-based
Outline: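 Mid-log S. aureus (A600 0.5–0.6) is exposed to increasing compound concentrations for 20 min at 37 °C with 1 µCi/mL 5,6-[3H]uracil. The reaction is stopped with 10% trichloroacetic acid, and cells are collected on glass-fibre filters. Incorporated label is counted by scintillation.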

Candida albicans = assay: Antimicrobial activity against wild type Candida albicans MY1055; format: functional
Outline: (§1)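 Broth microdilution under NCCLS guidelines, with 2-fold serial compound dilutions. Cells are incubated at 37 °C for 20 h. MIC is the lowest concentration that prevents visible growth. The concentration giving 80% growth inhibition is also reported.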

Streptococcus pneumoniae [2] = assay: Antimicrobial activity against penicillin, quinoline and macrolide-sensitive Streptococcus pneumoniae CL2883 in isosensitet medium; format: functional
Outline: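 Pneumococcal broth MIC run in Isosensitest medium with 2-fold serial compound dilutions, 37 °C for 20 h. The reading is the lowest concentration with no visible growth.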

Staphylococcus aureus [3] = assay: Antimicrobial activity against methicillin-sensitive Staphylococcus aureus ATCC 29213; format: functional; outline: as §1
Enterococcus faecalis = assay: Antimicrobial activity against vancomycin-sensitive and macrolide-resistant Enterococcus faecalis CL8516; format: functional
Outline: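 Broth microdilution MIC under NCCLS guidelines in cation-adjusted Mueller Hinton broth unless stated otherwise; inoculum 10^5 CFU/mL; 2-fold serial compound dilutions in growth medium; 37 °C for 20 h. MIC read as lowest concentration preventing visible growth; a value for 80% growth inhibition also reported.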

Haemophilus influenzae = assay: Antimicrobial activity against ampicillin, quinoline and macrolide-sensitive Haemophilus influenzae MB4572; format: functional; outline: as §1
Bacillus subtilis = assay: Antimicrobial activity against wild type Bacillus subtilis MB964; format: functional; outline: as §1
Staphylococcus aureus [4] = assay: Antimicrobial activity against Staphylococcus aureus RN450 assessed as zone size at 31.25 ug/ml by two-plate differential sensitivity assay; format: functional, organism-based
Outline: (§2)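 The S. aureus RN450 strains carry plasmid S1-782B, either with rpsD antisense RNA or with empty vector (control). Overnight cultures are grown in Miller's LB with 34 µg/mL chloramphenicol at 37 °C, 220 rpm, for 18–20 h. They are seeded 1:1000 of OD 3.0 into LB agar with 0.2% glucose and 15 µg/mL chloramphenicol; 12 mM xylose is added for the antisense strain only. Samples go into wells at 2-fold dilutions from 500 to 31.25 µg/mL. Zones are read after 18 h at 37 °C.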

Staphylococcus aureus [5] = assay: Antimicrobial activity against methicillin-sensitive Staphylococcus aureus MB2865; format: functional; outline: as §1
Escherichia coli = assay: Antimicrobial activity against wild type Escherichia coli MB2884; format: functional; outline: as §1
Streptococcus pneumoniae [6] = assay: Antimicrobial activity against penicillin, quinoline and macrolide-sensitive Streptococcus pneumoniae CL2883 in CAMHB and 2.5 % lysed horse serum medium; format: functional; conditions: in the assay text read “lysed horse blood” for “lysed horse serum”
Outline: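 Broth MIC with 2-fold serial dilution in cation-adjusted Mueller Hinton broth plus 2.5% lysed horse blood, incubated 20 h at 37 °C, NCCLS guidelines. Endpoint is no visible growth.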

Staphylococcus aureus [7] = assay: Antimicrobial activity against Staphylococcus aureus RN450 assessed as zone size at 500 ug/ml by two-plate differential sensitivity assay; format: functional; conditions: read-out: IZ; outline: as §2
Staphylococcus aureus [8] = assay: Antimicrobial activity against Staphylococcus aureus RN450 carrying plasmid S1-782B bearing antisense […] RNA assessed as zone size at 500 ug/ml by two-plate differential sensitivity assay; format: functional; conditions: read-out: IZ; outline: as §2
Staphylococcus aureus [9] = assay: Antimicrobial activity against Staphylococcus aureus RN450 carrying plasmid S1-782B bearing antisense […] RNA assessed as zone size at 31.25 ug/ml by two-plate differential sensitivity assay; format: functional; conditions: read-out: IZ; outline: as §2
Staphylococcus aureus [10] = assay: Antimicrobial activity against methicillin-sensitive Staphylococcus aureus MB2865 in presence of human serum; format: functional

| IC50 (Staphylococcus aureus [1]) | SMILES | MIC (Candida albicans) | MIC (Streptococcus pneumoniae [2]) | MIC (Staphylococcus aureus [3]) | MIC80 (Staphylococcus aureus [3]) | MIC (Enterococcus faecalis) | MIC (Haemophilus influenzae) | MIC (Bacillus subtilis) | Activity (Staphylococcus aureus [4]) | MIC (Staphylococcus aureus [5]) | MIC80 (Staphylococcus aureus [5]) | MIC (Escherichia coli) | MIC (Streptococcus pneumoniae [6]) | zone of inhibition at 500 µg/mL (Staphylococcus aureus [7]) | zone of inhibition at 500 µg/mL (Staphylococcus aureus [8]) | zone of inhibition at 31.25 µg/mL (Staphylococcus aureus [9]) | MIC (Staphylococcus aureus [10]) |
| --- | --- | --- | --- | --- | --- | --- | --- | --- | --- | --- | --- | --- | --- | --- | --- | --- | --- |
| 6 µg/mL (≈ 20.7 µM) | Cc1cc(O)c2c(c1)C(=O)C1=C(C2=O)[C@@H](O)[C@@H](O)[C@@H](O)C1 [PLEOSPORONE] |  |  |  |  |  |  |  |  |  |  |  |  |  |  |  |  |
|  | Cc1cc(O)c2c(c1)C(=O)c1c(cc(C)c([C@H]3C[C@@H](O)C4=C(C(=O)C5=C(C4=O)[C@@H](O)CC[C@@H]5O)[C@H]3O)c1O)C2=O [PHAEOSPHENONE] | 8 µg/mL (≈ 14.6 µM) | 8 µg/mL (≈ 14.6 µM) | 32 µg/mL (≈ 58.6 µM) | 16 µg/mL (≈ 29.3 µM) | 64 µg/mL (≈ 117 µM) | > 64 µg/mL | 16 µg/mL (≈ 29.3 µM) | inactive | 64 µg/mL (≈ 117 µM) | 32 µg/mL (≈ 58.6 µM) | > 64 µg/mL | 64 µg/mL (≈ 117 µM) | 11.8 mm | 16 mm | 7 mm | > 64 µg/mL |
